In the library only some 5.6% were active in any assay of this set; here they are far more common.
aDG glyco act: increases alpha dystroglycan glycosylation; Pro5-aDG cells, alpha-DG glycosylation AlphaScreen (IIH6); 0% Pro5, 100% B10-LARGE cell signal; activation, % at 10 µM; 0.22% of 360,000 active; AID 624168;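 active means activation of at least 8% versus controls, or a plate z-score of at least 8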;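 further: Pro5 are CHO cells carrying HIG-tagged alpha-DG that lacks glycosylation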
MPTP inh: permeability transition pore inhibition. isolated mouse mitochondria, Ca2+ swelling absorbance, 30 min. inhibition, % at 10 µM. 1.4% of 360,000 active. AID 602449;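 active means inhibition of 50% or more, scaled per plate between neutral and stimulator controls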;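 further: 0% = DMSO wells given calcium and 100% = 1 mM EGTA wells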
GRIN3A LBD mod: modulates the human NR3A ligand-binding domain | NR3A LBD differential scanning fluorimetry, Tm shift; 0% = protein alone, 100% = glycine-bound protein | AID 1259313 | 2.5% of 340,000 active | Tm shift relative to glycine control, % at 25 µM;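 active means melting temperature shift of at least 10% of the positive control shift, at one fixed dose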
XBP1 UPR activ: adaptive UPR (XBP1) activation | CHO-XBP1 luciferase reporter, IRE1-XBP1 UPR activation, luminescence; percent of tunicamycin response, DMSO as zero | activation, % at 20 µM | 0.33% of 330,000 active | AID 463104;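 active means versus positive control, 20 µM dose yields 30% or more activation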;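 further: 100% = tunicamycin at 10 µg/mL and 0% = DMSO only wells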
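Assay system: IRE1-XBP1 luciferase reporter CHO line. Input: 1000 cells/well. Buffer or medium: F12 with 10% serum. Doses: 20 µM, 1% DMSO. Times: overnight seeding at 37 °C, 6 h compound treatment at 37 °C. Technique: Steady-Glo luciferase glow luminescence, 10 min after reagent addition.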
CHOP inhibitor: CHOP inhibition in unfolded protein response; CHO-K1 CHOP-promoter luciferase, tunicamycin-induced, 15-18 h; inhibition, % at 10 µM; 3.8% of 220,000 active; AID 2732;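 active means compounds that reduced the stress-induced luciferase reporter signal by more than about 70% of percent inhibition, limit read from the data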;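 further: 0% = tunicamycin plus vehicle and 100% = wells without tunicamycin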
CHOP UPR activ: apoptotic UPR (CHOP) activation. CHO-CHOP luciferase reporter, luminescence; percent of tunicamycin response over DMSO baseline. activation, % at 10 µM. 0.34% of 330,000 active;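 active means at 10 µM dose, activation of 40% or more, normalized to positive control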;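 further: 100% = tunicamycin at 10 µg/mL and 0% = DMSO alone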
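Test system: CHO-CHOP cells, stable luciferase reporter of PERK-eIF2a-CHOP signalling | Quantity: 500 CHO-CHOP cells per well | Buffer or medium: F12 plus 10% serum | Compound dosing: 10 µM single point, 0.5% DMSO | Schedule: 6 h compound treatment, 37 °C | Signal: Luciferase luminescence | Control set: Tunicamycin high control, DMSO low control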
CHOP confirm: confirmation of CHOP induction inhibitors. shares compounds with CHOP inhibitor. CHO-CHOP promoter luciferase reporter, tunicamycin-induced, luminescence. inhibition, % at 10 µM. 45% of 2,100 active;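 active means mean of three repeat readings of reporter signal inhibition above a set limit, cut at about 70% in these data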;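 further: 0% = tunicamycin plus vehicle and 100% = wells lacking tunicamycin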
* marks the source's active call; other numbers are inactive results.

`COCCCNCCCCOc1ccc(OCc2ccccc2)cc1` gave aDG glyco act 4.4, MPTP inh 3.4, GRIN3A LBD mod -1.2, XBP1 UPR activ -0.3, CHOP inhibitor 29.7 and CHOP UPR activ 6.2.
Screening Cc1onc(-c2ccccc2Cl)c1C(=O)OCC(=O)N1CCN(c2ccccc2)CC1 returned aDG glyco act 0.0, MPTP inh -1.7, GRIN3A LBD mod -3.4, XBP1 UPR activ -1.7 and CHOP UPR activ 0.5.
Screening N#Cc1c(NCCN)nc(-c2ccccc2)c2c1CCCC2 returned aDG glyco act -0.2, MPTP inh 0.9, GRIN3A LBD mod -3.9, XBP1 UPR activ -2.4, CHOP inhibitor 108.5*, CHOP UPR activ -1.9 and CHOP confirm 59.2.
Screening C#Cc1ccc([C@@H]2C=C(C(=O)OCC=C)O[C@H](OCCCCO)C2)cc1 returned aDG glyco act -0.1, MPTP inh 0.3, GRIN3A LBD mod -1.8, XBP1 UPR activ -2.0, CHOP inhibitor 24.1 and CHOP UPR activ 0.8.
O=C(NCc1ccc(Br)cc1)OC1CC2CC1[C@H]1CCCCN1C2=O (stereo not given in full) was read as aDG glyco act 0.1 and MPTP inh 1.5.
`COc1ccc(N2CC(NC(=O)N3CCc4ccccc43)CC2=O)cc1OC` (stereo not given) gave aDG glyco act -0.1, MPTP inh -0.7, GRIN3A LBD mod 2.0, XBP1 UPR activ -0.7, CHOP inhibitor 5.1 and CHOP UPR activ 0.7.
COc1ccc(Nc2nc(-c3ccc(OC)cc3)c(CCC(=O)O)s2)cc1 was read as aDG glyco act -0.1, MPTP inh 1.3, GRIN3A LBD mod 0.2, XBP1 UPR activ -5.5, CHOP inhibitor 19.9 and CHOP UPR activ 0.1.
O=C1C=CC(O)(c2cc(=O)c3c(O)cc(O)cc3o2)C=C1 was read as aDG glyco act 0.4, MPTP inh 0.6, GRIN3A LBD mod -15.0, XBP1 UPR activ -4.8, CHOP inhibitor 108.0*, CHOP UPR activ -8.0 and CHOP confirm 121.7*.
For Cc1nc2c(ccc3nc(NC(=O)c4ccc5c(c4)OCCO5)sc32)s1 the results were aDG glyco act -0.3, MPTP inh 0.9, GRIN3A LBD mod -1.5, XBP1 UPR activ 3.4, CHOP inhibitor 99.8*, CHOP UPR activ 3.2 and CHOP confirm 43.2.
`CC[C@@H]1[C@H]2CCCC(=O)N3CC[C@@H](C[C@@H]1OC(=O)Nc1ccccc1)[C@@H]23` gave aDG glyco act 0.0, MPTP inh -2.3, GRIN3A LBD mod 0.1, XBP1 UPR activ 2.3 and CHOP UPR activ -0.6.
Screening Cc1ccc(-n2c(N)c(C(=O)Nc3c(C)n(C)n(-c4ccccc4)c3=O)c3nc4ccccc4nc32)cc1 returned aDG glyco act 1.2, MPTP inh -3.5, GRIN3A LBD mod -2.2, XBP1 UPR activ -2.1, CHOP inhibitor 106.7*, CHOP UPR activ -0.1 and CHOP confirm 54.6.
`O=C1CCCCC(=O)[C@H](O)C[C@H](COCc2ccccc2)O1` gave aDG glyco act 0.0 and MPTP inh 0.6.
For Cc1cccc(N/C(N)=N/c2nc(C)c(Cc3ccccc3)c(=O)[nH]2)c1 the results were aDG glyco act 0.0, MPTP inh -0.7, GRIN3A LBD mod -2.0, XBP1 UPR activ 13.9, CHOP inhibitor 101.1*, CHOP UPR activ 9.4 and CHOP confirm 12.8.
CCc1ccc2[nH]c(=O)c(C(c3nnnn3Cc3ccco3)N3CCC(C)CC3)cc2c1 (stereo not given) was read as aDG glyco act -0.1, MPTP inh 4.1, GRIN3A LBD mod -0.2, XBP1 UPR activ -2.4, CHOP inhibitor 99.2*, CHOP UPR activ -2.5 and CHOP confirm 76.6*.
`CCC(C)(C)NC(=O)C(c1cccn1C)N(C(=O)Cn1nnc2ccccc21)c1ccc(F)cc1` (stereo not given) gave aDG glyco act 0.4, MPTP inh 0.8, GRIN3A LBD mod 0.9, XBP1 UPR activ 3.5, CHOP inhibitor 96.1*, CHOP UPR activ -1.1 and CHOP confirm 78.9*.
For CCOc1ccccc1OCCCC(=O)NNC(=O)c1cc(C)oc1C the results were aDG glyco act 0.1, MPTP inh -0.5, GRIN3A LBD mod -1.8, XBP1 UPR activ -2.1 and CHOP UPR activ 0.5.
COC(=O)COc1ccc(S(=O)(=O)Nc2ccc(C(N)=O)cc2)cc1C was read as aDG glyco act 0.0, MPTP inh -0.4, GRIN3A LBD mod -1.0, XBP1 UPR activ -2.5, CHOP inhibitor 30.1 and CHOP UPR activ 0.2.
CCCCC1CCC(C(=O)N(CCC(C)C)c2c(N)n(CCCC)c(=O)[nH]c2=O)CC1 (stereo not given) was read as aDG glyco act 0.2 and MPTP inh -0.6.
For O=C(Oc1ccc(O)cc1)C12CC3CC(CC(C3)C1)C2 the results were aDG glyco act -0.5, MPTP inh -1.9, GRIN3A LBD mod -1.4, XBP1 UPR activ 1.2, CHOP inhibitor 105.8*, CHOP UPR activ -1.5 and CHOP confirm 115.9*.
CCOC(=O)c1c(-c2ccccc2)nnn1-c1nc(OCC)nc(N2CCCCC2)n1 was read as aDG glyco act -0.5, MPTP inh -0.3, GRIN3A LBD mod -0.7, XBP1 UPR activ -0.9, CHOP inhibitor 101.0*, CHOP UPR activ 3.3 and CHOP confirm 62.3.
`CS(=O)(=O)c1nc(-c2ccco2)cc(C(F)(F)F)n1` gave XBP1 UPR activ -4.8, CHOP inhibitor 111.3*, CHOP UPR activ -10.4 and CHOP confirm 122.2*.
Screening Cn1nc(CC(=O)NCc2ccc(C(F)(F)F)cc2)c2ccccc2c1=O returned aDG glyco act 4.0, MPTP inh 44.7, GRIN3A LBD mod -4.3, XBP1 UPR activ 4.2, CHOP inhibitor 50.8 and CHOP UPR activ 1.8.
CN(C)C(CNC(=O)C1CC(=O)N(c2cccc(C(F)(F)F)c2)C1)c1ccccc1 (stereo not given) was read as aDG glyco act -0.2 and MPTP inh -0.9.
`CN1CCN(C(c2ccc(F)cc2)c2ccc3cccnc3c2O)CC1` (stereo not given) gave aDG glyco act -0.3, MPTP inh -2.3 and GRIN3A LBD mod 5.0.
Cc1nc(COC(=O)c2cc(O)c3ccccc3c2O)cs1 was read as aDG glyco act 0.3, MPTP inh 7.3, GRIN3A LBD mod 2.0, CHOP inhibitor 103.8* and CHOP confirm 119.7*.
Screening Nc1ccc2oc(-c3cc(Br)ccc3Cl)nc2c1 returned aDG glyco act 0.0, MPTP inh 0.1, GRIN3A LBD mod -0.2, XBP1 UPR activ -2.9, CHOP inhibitor 96.9*, CHOP UPR activ -4.5 and CHOP confirm 73.6*.

Bioassay records: PubChem, several laboratories
